According to ChEMBL document CHEMBL2016456, “Antiangiogenic effect of chamigrane endoperoxides from a Thai mangrove-derived fungus” (J Nat Prod, 2011):
Activity calls are given as the source filed them. No cut-off for these calls is given here.

What was measured:
Aorta [1] = assay: Antiangiogenic activity in Wistar rat aortic ring assessed as complete inhibition of microvessel sprouting at 25 uM after 7 days by phase-contrast microscopy; format: functional, tissue-based
HUVEC [2] = assay: Inhibition of VEGF-stimulated Akt phosphorylation in HUVEC at 2.5 to 10 uM after 1 hr by Western blot analysis; format: cell-based; settings: Homo sapiens
Method in brief: (§1)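 Confluent HUVECs starved 16 h in RPMI 1640 with 5% FBS. Pretreated 60 min with compound (2.5–10 μM) or vehicle, then stimulated with VEGF 10 ng/mL for 10 min. Lysates (50 μg protein) run on SDS-PAGE under reducing conditions. Blots probed for phospho-Erk1/2 or phospho-Akt and total proteins; chemiluminescence detection.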

HUVEC [3] = assay: Antiangiogenic activity in HUVEC assessed as inhibition of tube formation at 2.5 to 10 uM after 12 hrs by light microscopy matrigel based assay; format: functional, cell-based; settings: Homo sapiens
Method in brief: (§2)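 HUVECs (passages 3–7) at 1 × 10^5 cells/mL in HuMedia EG2 with compound or DMSO seeded onto solidified Matrigel. Incubated 12 h at 37 C, 5% CO2. Tube formation observed under inverted light microscope at 40× and photographed.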

Aorta [4] = assay: Antiangiogenic activity in Wistar rat aortic ring assessed as complete inhibition of microvessel sprouting at 2.5 uM after 7 days by phase-contrast microscopy; format: functional, tissue-based
Mus musculus [5] = assay: Antiangiogenic activity in C57BL/6 mouse assessed as inhibition of bFGF-induced neovascularization at 10 uM, sc after 7 days by matrigel plug assay relative to control; format: functional, organism-based
Method in brief: (§3)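 C57BL/6 mice, male, three per group; 0.5 mL Matrigel with bFGF (10 ng/mL) plus compound (10 μM) or DMSO vehicle injected subcutaneously, allowed to form a plug. After 7 days, plugs excised, formaldehyde-fixed, paraffin-embedded, sectioned, H&E stained. Plug hemoglobin quantified by QuantiChrom kit against hemoglobin standard. Means ± SEM; ANOVA with Dunnett or Student's t test.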

HUVEC [6] = assay: Antiangiogenic activity in HUVEC assessed as inhibition of VEGF-induced endothelial migration at > 5 uM after 6 hrs using Diff-Quik staining by modified Boyden chamber based chemotactic migration assay; format: functional, cell-based; settings: Homo sapiens
Method in brief: (§4)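 Modified Boyden chamber, 8 μm membrane coated with 0.1% gelatin. HUVECs (2.5 × 10^5 cells/mL) in Medium 199 with 0.1% BSA in upper chamber. Lower well held Medium 199, 0.1% BSA, VEGF 10 ng/mL, with or without compound. After 6 h at 37 C, migrated cells methanol-fixed, Diff-Quik stained, counted in three fields at 200×.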

Mus musculus [7] = assay: Antiangiogenic activity in C57BL/6 mouse assessed as decrease in hemoglobin level at 10 uM, sc after 7 days using hematoxylin eosin staining by matrigel plug assay relative to control; format: functional, organism-based; method in brief: as §3
HUVEC [8] = assay: Antiangiogenic activity in HUVEC assessed as complete inhibition of tube formation at 50 uM after 12 hrs by light microscopy matrigel based assay; format: functional, cell-based; settings: Homo sapiens; method in brief: as §2
[9] = target: T1, Mitogen-activated protein kinase; ERK1/ERK2 (Homo sapiens) (UniProt P27361+P28482); assay: Inhibition of VEGF-stimulated ERK1/2 phosphorylation in HUVEC at 2.5 to 10 uM by Western blot analysis; format: protein assay; settings: TDE = time-dependent effect; method in brief: as §1
HUVEC [10] = assay: Antiangiogenic activity in HUVEC assessed as inhibition of VEGF-induced endothelial migration after 6 hrs using Diff-Quik staining by modified Boyden chamber based chemotactic migration assay; format: functional, cell-based; settings: Homo sapiens; method in brief: as §4
HUVEC [11] = assay: Antiangiogenic activity in HUVEC assessed as inhibition of tube formation at 25 uM after 12 hrs by light microscopy matrigel based assay; format: functional; settings: Homo sapiens; method in brief: as §2
Aorta [12] = assay: Antiangiogenic activity in Wistar rat aortic ring assessed as complete inhibition of microvessel sprouting at 2.5 uM after 7 days by phase-contrast microscopy relative to steperoxide A; format: functional
HUVEC [13] = assay: Antiproliferative activity against HUVEC after 72 hrs by WST8 assay; format: functional, cell-based; settings: Homo sapiens
Method in brief: (§5)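 HUVECs at 1.5 × 10^4 cells/mL plated and grown 24 h. Medium then replaced with HuMedia EG2 containing compound or DMSO for 72 h at 37 C, 5% CO2. Proliferation read by WST-8 absorbance at 450 nm.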

[14] = target: T1, Mitogen-activated protein kinase; ERK1/ERK2 (Homo sapiens); assay: Inhibition of VEGF-stimulated ERK1/2 activation in HUVEC after 1 hr by Western blot analysis; format: protein assay; method in brief: as §1
HUVEC [15] = assay: Antiproliferative activity against HUVEC at 25 uM after 72 hrs by WST8 assay; format: functional; settings: Homo sapiens; method in brief: as §5

T1 sequence (P27361 whole entry, looked up): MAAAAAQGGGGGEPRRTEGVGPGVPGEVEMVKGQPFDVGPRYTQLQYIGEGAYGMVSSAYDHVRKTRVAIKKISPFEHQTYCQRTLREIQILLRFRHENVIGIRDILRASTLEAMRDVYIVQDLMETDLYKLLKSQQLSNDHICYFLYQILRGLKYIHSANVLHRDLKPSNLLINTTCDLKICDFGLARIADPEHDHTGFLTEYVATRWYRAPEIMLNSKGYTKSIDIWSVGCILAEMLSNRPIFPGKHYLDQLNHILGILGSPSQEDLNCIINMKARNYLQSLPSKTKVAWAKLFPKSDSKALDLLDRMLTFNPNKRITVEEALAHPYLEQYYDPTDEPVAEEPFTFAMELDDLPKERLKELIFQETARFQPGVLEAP
T1 sequence (P28482 whole entry, looked up): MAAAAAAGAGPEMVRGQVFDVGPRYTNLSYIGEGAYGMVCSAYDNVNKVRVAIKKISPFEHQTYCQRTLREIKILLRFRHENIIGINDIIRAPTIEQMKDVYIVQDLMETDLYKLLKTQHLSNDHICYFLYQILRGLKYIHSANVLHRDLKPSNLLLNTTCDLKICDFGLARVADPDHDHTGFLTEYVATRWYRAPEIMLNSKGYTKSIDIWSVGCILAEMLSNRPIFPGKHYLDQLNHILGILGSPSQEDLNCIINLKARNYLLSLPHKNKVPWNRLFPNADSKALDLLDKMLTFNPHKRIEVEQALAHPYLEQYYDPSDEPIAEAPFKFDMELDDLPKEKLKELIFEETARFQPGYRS

CC1(C)C=CC(=O)[C@@]2(C)OO[C@@H]3C[C@]12CCC3O (stereo partly drawn)
Activity (Aorta [1]): Active

CC1(C)CCC(=O)[C@@]2(C)OO[C@@H]3C[C@@]12CCC3(O)CO (stereo partly drawn)
Activity (Aorta [1]): inactive

CC1(C)CCC(=O)[C@@]2(C)OO[C@@H]3C[C@@]12CC[C@H]3O
Activity (Aorta [1]): inactive

CC1(C)C=CC(=O)[C@@]2(C)OO[C@@H]3C[C@]12CCC3(O)CO (stereo partly drawn) [MERULIN C]
inhibition (HUVEC [2]): inactive | inhibition (HUVEC [3]): inactive | Activity (Aorta [4]): Active | Activity (Mus musculus [5]): Active | Activity (HUVEC [6]): Active | Activity (Mus musculus [7]): Active | inhibition (HUVEC [8]): Active | inhibition [9]: tde | Activity (HUVEC [10]): Dose-dependent effect | inhibition at 25 µM (HUVEC [11]): 50% | fold change (FC) (Aorta [12]): 10 | Activity (HUVEC [13]): Dose-dependent effect | IC50 (HUVEC [13]): 900 nM | inhibition [14]: Dose-dependent effect | inhibition at 25 µM (HUVEC [15]): 90%
